Sampled rows, rich in hits. Any-hit rate of the full collection: about 3.8%.
MrgX1 agonist: activates human MrgX1 receptor signaling; MrgX1-HEK293 cells, Fluo-4 calcium fluorescence, agonist mode; active compounds read high; AID 588627; actives 0.44% (n = 310,000); Q96LB2; B-score at 10 µM;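 active = calcium response B-score plate-corrected fluorescence ratio at least 3 library SD, with starting fluorescence B-score inside 5 SD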
Target sequence (Q96LB2 whole entry, looked up): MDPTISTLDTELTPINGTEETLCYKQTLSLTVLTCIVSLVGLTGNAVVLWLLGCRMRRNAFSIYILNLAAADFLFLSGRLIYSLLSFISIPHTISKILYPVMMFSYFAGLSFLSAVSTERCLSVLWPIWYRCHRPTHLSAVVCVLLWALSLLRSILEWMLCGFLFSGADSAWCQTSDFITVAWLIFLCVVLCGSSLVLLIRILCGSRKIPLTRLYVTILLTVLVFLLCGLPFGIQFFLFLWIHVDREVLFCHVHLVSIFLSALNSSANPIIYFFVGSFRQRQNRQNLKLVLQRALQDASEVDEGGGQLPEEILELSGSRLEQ
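Assay system: MrgX1-expressing HEK293 cells / Amount: fifteen thousand cells per well / Doses: test compound in the initial addition of three / Timing: cells plated overnight, dye loaded 0.5 h 37 °C, 0.5 h room temperature / Technique: kinetic calcium dye fluorescence, Fluo-4 NW / Control set: positive and negative controls per plate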
Lipid droplet: modulators of hepatic lipid droplet formation | AML12 mouse hepatocytes, oleate lipid droplets, BODIPY imaging | actives 0.4% (n = 240,000) | inhibition, % at 6.5 µM;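 active = lipid droplet intensity inhibited by at least 50%, with more than 500 cells counted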
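Assay system: AML12 mouse liver cells | Compound: 6.5 µM single-point dosing | Schedule: Overnight exposure | Technique: Fluorescence imaging, 20x objective, two fields per well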
RGS4 pot: potentiators or activators of RGS4. HEK293 M3R/inducible RGS4, carbachol calcium flux Fluo4; active compounds read low. actives 0.92% (n = 310,000). AID 463111. B-score at 10 µM;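 active = B-score of the integrated calcium signal more than 4 SD below the library mean, with starting fluorescence not abnormally high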;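 also: negative B-score means reduced calcium response which marks RGS4 activation or potentiation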
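Reagent: ECmax carbachol challenge; Test system: M3R-expressing HEK293 line, RGS4 induced by doxycycline; Schedule: overnight RGS4 induction, 30 min dye load 37 °C, 20 min compound RT; Detection: calcium dye Fluo4 fluorescence; Read-out: Agonist-evoked peak-minus-minimum fluorescence over baseline, integrated ratio, B score.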
MrgX1 PAM: allosterically activates human MrgX1 receptor signaling | actives 0.63% (n = 310,000) | MrgX1-HEK293, Fluo-4 calcium flux, FDSS; active compounds read high | B-score at 10 µM | Q96LB2;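 active = plate-corrected calcium response at least 3 library SD above typical, normal starting fluorescence, not activating the receptor alone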;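 also: compound read alongside a low EC10 to EC30 dose of BAM8-22 agonist; peak minus trough fluorescence over baseline measured at the second addition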
MrgX1 antag: human MrgX1 receptor antagonism, primary screen | Q96LB2 | MRGX1-HEK293 calcium flux, Fluo-4, BAM8-22 antagonism; active compounds read low | B-score at 10 µM | actives 1.3% (n = 310,000) | AID 588676;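 active = calcium-response B-score plate-corrected more than 3 library SD below zero, starting fluorescence within 5 deviations, no agonist response on first addition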;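 also: peak minus trough fluorescence over baseline after final BAM8-22 challenge near maximal dose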
RGS4 inh: inhibitors of human RGS4. B-score at 10 µM. HEK293 M3R/RGS4 inducible, Fluo-4 calcium flux; active compounds read high; triggered by carbachol at its EC20. P49798. actives 0.45% (n = 310,000);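 active = B-score, a plate-corrected calcium signal, over three deviations above library mean, with baseline fluorescence within five deviations of library mean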;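 also: RGS4 expression induced by doxycycline in cells with stable M3 receptor; B-score is computed from the integrated fluorescence ratio over baseline after carbachol; higher B-score means a larger calcium signal and so more RGS4 inhibition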
Target sequence (P49798 whole entry, looked up): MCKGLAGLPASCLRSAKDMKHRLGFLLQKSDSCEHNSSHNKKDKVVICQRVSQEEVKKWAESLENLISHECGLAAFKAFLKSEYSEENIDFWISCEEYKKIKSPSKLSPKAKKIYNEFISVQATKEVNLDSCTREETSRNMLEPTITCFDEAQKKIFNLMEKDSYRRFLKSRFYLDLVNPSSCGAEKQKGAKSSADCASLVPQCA
MrgX1 antag conf: reconfirmed antagonist of human MrgX1 receptor signaling. shares compounds with MrgX1 antag. MrgX1-HEK293, BAM8-22 calcium flux, Fluo-4; active compounds read low. remaining BAM8-22 calcium response % of control (active compounds read low), % at 10 µM. actives 19% (n = 2,300). AID 602420;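 active = remaining agonist calcium response no higher than 100% minus 3 SD of agonist-only control wells, with starting fluorescence near control levels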;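 also: agonist BAM8-22 given at a near maximal EC90 to ECmax level; peak minus minimum fluorescence divided by baseline after agonist addition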
HEK293 Ca flux: activity in parental HEK293 cells lacking MrgX1 | shares compounds with MrgX1 antag | Fluo-4 calcium fluorescence, FDSS | fluorescence ratio F(max-min)/F0 at 10 µM | actives 2% (n = 4,000);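 active = duplicate-averaged calcium fluorescence ratio at least three times the standard deviation of buffer wells, a nonspecific response in parental cells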
HEK293 Ca counter: MrgX1 allosteric activator counter-screen hit in parental HEK293 cells | shares compounds with MrgX1 antag | parental HEK293 calcium flux, Fluo-4 fluorescence ratio; active compounds read high | fluorescence ratio F(max-min)/F0 at 10 µM | actives 0.4% (n = 4,000);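 active = calcium fluorescence ratio, averaged over duplicates, at least 3 SD of the buffer-well ratio, meaning a nonspecific response in receptor-free cells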;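 also: untransfected parental HEK293 lacking MrgX1 used as counterscreen for MrgX1 allosteric activators; fluorescence change taken during the second addition on a kinetic imager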
HEK293 Ca cntr2: MrgX1 activator counter-screen hit in parental HEK293 cells; AID 624115; fluorescence ratio F(max-min)/F0 at 10 µM; actives 8.7% (n = 4,000); shares compounds with MrgX1 antag; Fluo-4 calcium fluorescence (FDSS); active compounds read high;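 active = calcium fluorescence ratio at least three times the spread of buffer wells, meaning a non-specific response in parental cells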
Numbers without * were called inactive.

Results for CCCCCOC(=O)Cc1c(O)c2ccccc2[nH]c1=O ?
MrgX1 agonist: inactive; Lipid droplet: 1; RGS4 pot: inactive; MrgX1 PAM: inactive; MrgX1 antag: -7.9*; RGS4 inh: inactive; MrgX1 antag conf: inactive; HEK293 Ca flux: inactive; HEK293 Ca counter: inactive; HEK293 Ca cntr2: inactive

Results for Cc1oc(-c2ccccc2)nc1C(=O)Nc1nccs1 ?
MrgX1 agonist: inactive; RGS4 pot: inactive; MrgX1 PAM: inactive; MrgX1 antag: -5.7*; RGS4 inh: inactive; MrgX1 antag conf: inactive; HEK293 Ca flux: inactive; HEK293 Ca counter: inactive; HEK293 Ca cntr2: inactive

What do the screens show for `COc1ccc(S(=O)(=O)n2ccc(C(C)Oc3ccc(-c4ccccc4)c(F)c3)n2)cc1` (stereo not drawn)?
MrgX1 agonist: inactive; Lipid droplet: -6; RGS4 pot: inactive; MrgX1 PAM: inactive; MrgX1 antag: -6.6*; RGS4 inh: inactive; MrgX1 antag conf: inactive; HEK293 Ca flux: inactive; HEK293 Ca counter: inactive; HEK293 Ca cntr2: inactive

What do the screens show for `CN1CCN(CCCNC(=O)c2ccc(/C=C3\Sc4ccccc4N(Cc4ccccc4F)C3=O)cc2)CC1`?
Lipid droplet: -32; RGS4 pot: inactive; RGS4 inh: inactive

Results for CCOC(=O)c1c(NC(=O)OC)sc(C(=O)N(CC)CC)c1C ?
MrgX1 agonist: inactive; Lipid droplet: -4; RGS4 pot: inactive; MrgX1 PAM: inactive; MrgX1 antag: -4.7*; RGS4 inh: inactive; MrgX1 antag conf: inactive; HEK293 Ca flux: inactive; HEK293 Ca counter: inactive; HEK293 Ca cntr2: inactive

How did COc1ccccc1N1CCN(C(=O)CN(c2ccc(C)c(C)c2)S(C)(=O)=O)CC1 do in these assays?
MrgX1 agonist: inactive; Lipid droplet: 6; RGS4 pot: inactive; MrgX1 PAM: inactive; MrgX1 antag: -4.8*; RGS4 inh: inactive; MrgX1 antag conf: inactive; HEK293 Ca flux: inactive; HEK293 Ca counter: inactive; HEK293 Ca cntr2: inactive

What do the screens show for `O=[N+]([O-])c1cccn2cc(-c3ccc(Br)cc3)nc12`?
MrgX1 agonist: inactive; Lipid droplet: -2; RGS4 pot: inactive; MrgX1 PAM: inactive; MrgX1 antag: inactive; RGS4 inh: inactive

How did CC(C)c1[nH]nc2c1C(c1cccnc1)C(C#N)=C(N)O2 (stereo not drawn) do in these assays?
MrgX1 agonist: inactive; RGS4 pot: inactive; MrgX1 PAM: inactive; MrgX1 antag: inactive; RGS4 inh: inactive

Results for Cc1cccc(N(CC(=O)NC2CCCCC2)C(=O)c2c(C)noc2C)c1 ?
MrgX1 agonist: inactive; Lipid droplet: -1; RGS4 pot: inactive; MrgX1 PAM: inactive; MrgX1 antag: -6.5*; RGS4 inh: inactive; MrgX1 antag conf: inactive; HEK293 Ca flux: inactive; HEK293 Ca counter: inactive; HEK293 Ca cntr2: inactive

What do the screens show for `CCOc1ccc(NC(=O)CSc2nnnn2-c2ccc(C(N)=O)cc2)cc1`?
MrgX1 agonist: inactive; Lipid droplet: -1; RGS4 pot: inactive; MrgX1 PAM: inactive; MrgX1 antag: inactive; RGS4 inh: inactive

What do the screens show for `Cc1nc(-c2ccccn2)nc(N(C)c2ccccc2)c1Cl`?
MrgX1 agonist: inactive; Lipid droplet: -1; RGS4 pot: inactive; MrgX1 PAM: inactive; MrgX1 antag: inactive; RGS4 inh: inactive

Results for COc1ccc(NC(=O)c2cccnc2N2CCCC2)cc1 ?
MrgX1 agonist: inactive; Lipid droplet: 2; RGS4 pot: inactive; MrgX1 PAM: inactive; MrgX1 antag: -8.6*; RGS4 inh: inactive; MrgX1 antag conf: inactive; HEK293 Ca flux: inactive; HEK293 Ca counter: inactive; HEK293 Ca cntr2: 47*

What do the screens show for `NC(=O)c1cc(NC(=O)c2ccc(NS(=O)(=O)c3cccs3)cc2)cc(C(N)=O)c1`?
MrgX1 agonist: inactive; Lipid droplet: -27; RGS4 pot: inactive; MrgX1 PAM: inactive; MrgX1 antag: inactive; RGS4 inh: inactive

Results for Cc1ccc(F)cc1NC(=O)c1sc2ncn(CC(=O)N3CCN(c4ccccn4)CC3)c(=O)c2c1C ?
MrgX1 agonist: inactive; Lipid droplet: 12; RGS4 pot: inactive; MrgX1 PAM: inactive; MrgX1 antag: inactive; RGS4 inh: inactive

Results for O=C1CN(C(=O)c2cc([N+](=O)[O-])ccc2Cl)C(c2ccc(F)cc2)c2cc(F)ccc2N1 (stereo not drawn) ?
MrgX1 agonist: inactive; Lipid droplet: 14; RGS4 pot: inactive; MrgX1 PAM: inactive; MrgX1 antag: inactive; RGS4 inh: inactive

What do the screens show for `COc1ccc(-c2csc(NC(=O)c3cccc(S(=O)(=O)N4CCN(C)CC4)c3)n2)cc1`?
MrgX1 agonist: inactive; RGS4 pot: inactive; MrgX1 PAM: inactive; MrgX1 antag: -5.8*; RGS4 inh: inactive; MrgX1 antag conf: inactive; HEK293 Ca flux: inactive; HEK293 Ca counter: inactive; HEK293 Ca cntr2: inactive

Results for O=C(CN1C(=O)NC2(CCCC2)C1=O)N1CCN(S(=O)(=O)c2ccccc2F)CC1 ?
MrgX1 agonist: inactive; Lipid droplet: 0; RGS4 pot: inactive; MrgX1 PAM: inactive; MrgX1 antag: inactive; RGS4 inh: inactive

Results for COC(=O)c1ccc(Oc2ccc(S(=O)(=O)N3CCCCC3)cc2N)cc1 ?
MrgX1 agonist: inactive; Lipid droplet: -1; RGS4 pot: inactive; MrgX1 PAM: inactive; MrgX1 antag: -4.9*; RGS4 inh: inactive; MrgX1 antag conf: inactive; HEK293 Ca flux: inactive; HEK293 Ca counter: inactive; HEK293 Ca cntr2: inactive

What do the screens show for `CN(C(=O)c1cccs1)c1ccccc1C(=O)O`?
MrgX1 agonist: inactive; Lipid droplet: 2; RGS4 pot: inactive; MrgX1 PAM: inactive; MrgX1 antag: -5.7*; RGS4 inh: inactive; MrgX1 antag conf: inactive; HEK293 Ca flux: inactive; HEK293 Ca counter: inactive; HEK293 Ca cntr2: inactive

Source: PubChem (several laboratories)
